Measurements reported in ChEMBL document CHEMBL3734747, “Varioxiranols A-G and 19-O-Methyl-22-methoxypre-shamixanthone, PKS and Hybrid PKS-Derived Metabolites from a Sponge-Associated Emericella variecolor Fungus” (J Nat Prod, 2015).
The source made the active and inactive calls. The calls are words filed in the database; no cut-off is given here.

What was measured:
HepG2 [1] = assay: Inhibition of oleic acid-induced triglyceride level in human HepG2 cells at 10 uM; assay type: functional, cell-based
Method in brief: (§1)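 HepG2 cells at 70–80% confluence exposed to 100 μM oleic acid in DMEM for 12 h, then compound at 10 μM plus 100 μM oleic acid for 6 h. Statin positive control. Intracellular total cholesterol and triglyceride measured with commercial kits. n = 3, experiment repeated in triplicate, mean ± SEM.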

HepG2 [2] = assay: Inhibition of oleic acid-induced lipid accumulation in human HepG2 cells at 10 uM by oil red O staining analysis; assay type: functional, cell-based
Method in brief: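 HepG2 cells in DMEM with 10% FBS and penicillin/streptomycin, grown to 70–80% confluence, preloaded with 100 μM oleic acid for 12 h, then given compound at 10 μM in DMEM/100 μM oleic acid for another 6 h. Statin positive control and DMEM/oleic acid blank. Oil Red O staining read by spectrophotometry at 358 nm. n = 8, experiment repeated in triplicate, mean ± SEM.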

HepG2 [3] = assay: Cytotoxicity against human HepG2 cells upto 100 uM by MTT assay; assay type: cell-based
HepG2 [4] = assay: Inhibition of oleic acid-induced total cholesterol level in human HepG2 cells at 10 uM; assay type: functional, cell-based; method in brief: as §1
HepG2 [5] = assay: Decrease in acetyl-CoA carboxylase mRNA level in human HepG2 cells by RT-PCR analysis; assay type: functional, cell-based
HepG2 [6] = assay: Decrease in fatty acid synthase mRNA level in human HepG2 cells by RT-PCR analysis; assay type: functional, cell-based
HepG2 [7] = assay: Decrease in SREBP-1c mRNA level in human HepG2 cells by RT-PCR analysis; assay type: functional, cell-based

| SMILES | inhibition (HepG2 [1]) | inhibition (HepG2 [2]) | Activity (HepG2 [3]) | inhibition (HepG2 [4]) | inhibition (HepG2 [5]) | inhibition (HepG2 [6]) | inhibition (HepG2 [7]) |
| --- | --- | --- | --- | --- | --- | --- | --- |
| C/C=C/[C@H](O)[C@H](O)/C=C/c1cccc(OC)c1CO | inactive | Active | Non-toxic |  |  |  |  |
| CCC[C@H](O)[C@H](O)/C=C/c1cccc(OC)c1CO | Active | Active | Non-toxic | inactive |  |  |  |
| C=C(C)[C@H]1COc2c(C)cc(O)c(C(=O)c3c(O)ccc(CC=C(C)C)c3O)c2[C@@H]1O | Active | Active | Non-toxic | Active | Active | Active | Active |
